Experimental data published in ChEMBL document CHEMBL1134481, “Development of a pharmacophore model for histamine H3 receptor antagonists, using the newly developed molecular modeling program SLATE” (J Med Chem, 2001).
pKi: −log10 of the molar value.

These compounds were tested against Histamine H3 receptor (Cavia porcellus, UniProt Q9JI35) (assay: Displacement of [3H]Nalpha-methylhistamine from histamine H3 receptors in homogenates of rat cerebral cortex). Conditions: read-out: pA2 (converted).
Assay type: tissue-based

Sequence of Histamine H3 receptor (Cavia porcellus, UniProt Q9JI35) (Q9JI35 whole entry): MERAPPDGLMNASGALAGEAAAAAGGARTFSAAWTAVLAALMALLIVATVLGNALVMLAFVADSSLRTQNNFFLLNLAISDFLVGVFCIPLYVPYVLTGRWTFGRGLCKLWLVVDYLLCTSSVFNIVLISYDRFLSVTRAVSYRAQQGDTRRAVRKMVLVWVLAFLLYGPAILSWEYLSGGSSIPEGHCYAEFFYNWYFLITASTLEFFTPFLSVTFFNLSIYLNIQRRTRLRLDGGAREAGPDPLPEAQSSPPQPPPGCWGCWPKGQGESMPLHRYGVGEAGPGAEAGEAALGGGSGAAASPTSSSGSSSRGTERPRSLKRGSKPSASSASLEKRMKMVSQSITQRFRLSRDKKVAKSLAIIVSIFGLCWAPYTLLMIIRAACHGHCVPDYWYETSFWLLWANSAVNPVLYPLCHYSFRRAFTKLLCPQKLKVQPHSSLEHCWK

Row | Compound | Kb [nM]
1 | c1nc(CCC2CCNCC2)c[nH]1 | 3.98
2 | Clc1ccc(Cc2noc(CCCc3cnc[nH]3)n2)cc1 | 7.94
3 | Clc1ccc(CNCCCCCc2c[nH]cn2)cc1 | 1.26
4 | S=C(NC1CCCCC1)N1CCC(c2cnc[nH]2)CC1 [THIOPERAMIDE] | 1.26
5 | Ic1ccc(COCCCc2c[nH]cn2)cc1 [IODOPROXYFAN] | 5.01
6 | NC(=NCc1ccc(Cl)cc1)SCCCc1cnc[nH]1 [CLOBENPROPIT] | 0.158
7 | O=C(NCCCc1c[nH]cn1)NC1CCCCC1 | 50.1

These compounds were tested against T1, Histamine H3 receptor (Rattus norvegicus, UniProt Q9QYN8) (assay: (§1) Ability to displace [3H]Nalpha-methylhistamine from histamine H3 receptors in homogenates of rat cerebral cortex). Conditions: not given.
Assay type: tissue-based
Outline: (§2)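 Binding used 30 µg protein and 1 nM [³H]-Nα-methylhistamine with 0.1–10 000 nM compound, in 50 mM Na⁺ phosphate pH 7.4, for 40 min at 25 °C. Samples were filtered on PEI-treated GF/C and counted by scintillation. Ki = IC50/(1+[ligand]/Kd).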

T1 sequence (Q9QYN8 whole entry): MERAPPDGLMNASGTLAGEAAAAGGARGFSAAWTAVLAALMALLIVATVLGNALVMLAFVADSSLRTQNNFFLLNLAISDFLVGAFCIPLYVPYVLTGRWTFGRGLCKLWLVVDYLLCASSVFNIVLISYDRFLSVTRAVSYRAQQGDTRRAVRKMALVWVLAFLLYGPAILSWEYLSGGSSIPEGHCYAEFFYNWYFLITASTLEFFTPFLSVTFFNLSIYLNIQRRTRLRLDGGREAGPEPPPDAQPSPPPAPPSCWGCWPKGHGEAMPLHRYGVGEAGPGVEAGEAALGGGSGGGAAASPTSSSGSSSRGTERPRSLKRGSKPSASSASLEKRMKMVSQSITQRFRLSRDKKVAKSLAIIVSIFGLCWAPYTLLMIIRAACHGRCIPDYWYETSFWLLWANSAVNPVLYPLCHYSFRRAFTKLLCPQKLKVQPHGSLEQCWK

Row | pKi | Compound
8 | < 4.00 | CCCS/C(=N/C)NCc1ccc(Cl)cc1
9 | 8.10 | CC/N=C(\NCc1ccc(Cl)cc1)SCCCc1c[nH]cn1
10 | 9.30 | Clc1ccc(CN=C(NC2CCCCC2)SCCCc2cnc[nH]2)cc1
11 | 7.90 | c1nc(CCCS/C(=N/C2CCCCC2)NC2CCCCC2)c[nH]1

Row | Compound | pKi
12 | C/N=C(/NCc1ccc(Cl)cc1)SCCCc1c[nH]cn1 | 8.50

Each compound was assayed against T1, Histamine H3 receptor (assay: as §1). Conditions: not given.
Assay type: tissue-based
Outline: as §2, with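 “Rat cortex membranes were made by homogenizing in Tris/HCl (50 mM, 5 mM MgCl₂, 145 mM NaCl, pH 7.4) and spinning at 800g, then twice at 40000g. Binding” for “Binding”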

Row | Compound | pKi
13 | CC(C)(C)CC#CC1CC1c1cnc[nH]1 (stereo unspecified) | 9.74
14 | NC(/C=C/C1CC1c1c[nH]cn1)CC1CCCCC1 (stereo unspecified) | 9.40
15 | N=C(Cc1ccc(Cc2cnc[nH]2)cc1)NCc1ccc(Cl)cc1 | 8.15
16 | O=C(Cc1ccc(Cl)cc1)OCCCc1c[nH]cn1 | 7.85
